This note sets out measurements from ChEMBL document CHEMBL3085640, “Synthesis and antimicrobial activity of some novel hydrazide, benzochromenone, dihydropyridine, pyrrole, thiazole and thiophene derivatives” (2013).

Values after ≈ are worked out from the molar mass of the structure shown. Active and inactive are the calls of the source. The rule behind the calls is not given here.

Format in all cases: functional
For assay [1], the system named is Candida albicans. The assay can be described thus: Antifungal activity against Candida albicans assessed as growth inhibition after 48 hrs by broth microdilution method. The method, boiled down:
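MIC by broth microdilution in Sabouraud liquid medium. DMSO stocks are serially diluted two-fold in broth and inoculated with C. albicans. Sealed plates are incubated in a humid chamber at 36 °C for 48 h. The MIC is the lowest concentration without visible turbidity. Run only for compounds giving zones >10 mm.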
(In general: Broth dilution looks for growth in wells or tubes with falling amounts of substance.)

The subject of assay [2] is Staphylococcus aureus. Briefly: Antibacterial activity against Staphylococcus aureus MTCC 96 assessed as growth inhibition at 1 mg/mL after 24 hrs by […] method. To be noted: for zone of inhibition at 1000 µg/mL: MTCC 96, 24 h, read-out: DIZ. The method, boiled down: (§1)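 Sterile filter-paper discs soaked in a 1 mg/mL DMSO solution of the compound are placed on nutrient agar seeded with about 10^6 CFU/mL of bacteria, in triplicate. Plates are incubated at 36 °C for 24 h. The read-out is the mean diameter of the inhibition zone in mm. DMSO alone serves as the control.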

Assay [3] concerns Candida albicans. Briefly: Antifungal activity against Candida albicans assessed as growth inhibition at 1 mg/mL after 48 hrs by […] method. To be noted: read-out: DIZ. The method, boiled down:
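Sterile filter-paper discs soaked in a 1 mg/mL DMSO solution of the compound are placed on nutrient agar seeded with about 10^4 CFU/mL of C. albicans, in triplicate. Plates are incubated at 36 °C for 48 h. The read-out is the mean diameter of the inhibition zone in mm, with a DMSO-only control.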

The test system of assay [4] is Staphylococcus aureus. Briefly: Antibacterial activity against Staphylococcus aureus MTCC 96 assessed as growth inhibition after 24 hrs by broth microdilution method. The method, boiled down: (§2)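 MIC by broth microdilution in Müller-Hinton broth. DMSO stocks are diluted in broth to give two-fold serial dilutions, and about 10^6 CFU/mL of bacteria is added per well. Sealed plates are incubated in a humid chamber at 36 °C for 24 h. The MIC is the lowest concentration showing no visible turbidity. Run only for compounds giving zones >10 mm.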

The subject of assay [5] is Escherichia coli. Briefly: Antibacterial activity against Escherichia coli MTCC 443 assessed as growth inhibition at 1 mg/mL after 24 hrs by […] method. To be noted: for zone of inhibition at 1000 µg/mL: MTCC 443, 24 h, read-out: DIZ. The method, boiled down: as §1
In assay [6] the test system is Escherichia coli. Briefly: Antibacterial activity against Escherichia coli MTCC 443 assessed as growth inhibition after 24 hrs by broth microdilution method. The method, boiled down:
as §2

`COc1ccc(OC)c(-c2c(C#N)c(N)n(/N=C(\C)c3cc4c(ccc5ccccc54)oc3=O)c(=O)c2C#N)c1`: the MIC was determined as 125 µg/mL (≈ 235 µM) in assay [1]; 125 µg/mL (≈ 235 µM) in assay [4] (MTCC 96, 24 h); 125 µg/mL (≈ 235 µM) in assay [6] (MTCC 443, 24 h). The zone of inhibition at 1000 µg/mL in assay [2] came out at 23 mm; in assay [3], 18 mm; in assay [5], 23 mm.

Turning to `CC1(C)S[C@@H]2[C@H](NC(=O)[C@H](N)c3ccccc3)C(=O)N2[C@H]1C(=O)O` [AMPICILLIN], the zone of inhibition at 1000 µg/mL is 25 mm in assay [2] and 27 mm in assay [5]. Also, the MIC in assay [4] (MTCC 96, 24 h) was found to be 188 µg/mL (≈ 537 µM); in assay [6] (MTCC 443, 24 h), 125 µg/mL (≈ 358 µM).

`C/C(=N\n1c(N)c(C#N)c(-c2ccc(F)cc2)c(C#N)c1=O)c1cc2c(ccc3ccccc32)oc1=O`: the minimal inhibitory concentration (MIC) is 375 µg/mL (≈ 766 µM) in assay [1]; 125 µg/mL (≈ 255 µM) in assay [4] (MTCC 96, 24 h); 125 µg/mL (≈ 255 µM) in assay [6] (MTCC 443, 24 h). The figures for the zone of inhibition at 1000 µg/mL in assay [2], in assay [3] and in assay [5] were 21 mm, 10 mm and 21 mm, respectively.

With `C/C(=N\NC(=O)c1sc(=S)n(-c2ccccc2)c1N)c1cc2c(ccc3ccccc32)oc1=O`, the MIC was determined as 125 µg/mL (≈ 257 µM) in assay [1]; 125 µg/mL (≈ 257 µM) in assay [4] (MTCC 96, 24 h); 93.7 µg/mL (≈ 193 µM) in assay [6] (MTCC 443, 24 h). Also, the results for the zone of inhibition at 1000 µg/mL in assay [2], in assay [3] and in assay [5] were 26 mm, 15 mm and 27 mm, respectively.

In the case of `C/C(=N\N1C(=O)C(C#N)C=C1c1ccccc1)c1cc2c(ccc3ccccc32)oc1=O` (configuration not stated), the MIC in assay [1] was 250 µg/mL (≈ 596 µM); in assay [4] (MTCC 96, 24 h) it was 125 µg/mL (≈ 298 µM); in assay [6] (MTCC 443, 24 h), 250 µg/mL (≈ 596 µM). Further, the zone of inhibition at 1000 µg/mL stood at 13 mm in assay [2], 13 mm in assay [3] and 16 mm in assay [5].

As for `COc1ccc(OC)c(-c2c(C#N)c(O)n(/N=C(\C)c3cc4c(ccc5ccccc54)oc3=O)c(=O)c2C#N)c1`, the minimum inhibitory concentration (MIC) in assay [1] stood at 250 µg/mL (≈ 469 µM); in assay [4] (MTCC 96, 24 h), 250 µg/mL (≈ 469 µM); in assay [6] (MTCC 443, 24 h), 188 µg/mL (≈ 352 µM). Besides, the results for the zone of inhibition at 1000 µg/mL in assay [2], in assay [3] and in assay [5] were 13 mm, 10 mm and 20 mm, respectively.

Consider `C/C(=N\NC(=O)/C(C#N)=C/c1ccc(F)cc1)c1cc2c(ccc3ccccc32)oc1=O`, for which the MIC in assay [1] was 125 µg/mL (≈ 294 µM); in assay [4] (MTCC 96, 24 h), 125 µg/mL (≈ 294 µM); in assay [6] (MTCC 443, 24 h) it was 250 µg/mL (≈ 588 µM). Moreover, the zone of inhibition at 1000 µg/mL in assay [2] was found to be 22 mm; in assay [3] it was 18 mm; in assay [5], 20 mm.

As to `C/C(=N\n1c(N)cc(N)c(C#N)c1=O)c1cc2c(ccc3ccccc32)oc1=O`, the minimal inhibitory concentration (MIC) in assay [1] was 125 µg/mL (≈ 324 µM); in assay [4] (MTCC 96, 24 h), 375 µg/mL (≈ 973 µM); in assay [6] (MTCC 443, 24 h), 125 µg/mL (≈ 324 µM). Also, the zone of inhibition at 1000 µg/mL in assay [2] amounted to 8 mm; in assay [3] it was 18 mm; in assay [5] it was 23 mm.

Turning to `C/C(=N\NC(=O)c1c(N)sc2c1CCCC2)c1cc2c(ccc3ccccc32)oc1=O`, the minimum inhibitory concentration (MIC) was 500 µg/mL (≈ 1160 µM) in assay [1] and 375 µg/mL (≈ 869 µM) in assay [4] (MTCC 96, 24 h). Further, the results for the zone of inhibition at 1000 µg/mL in assay [2] and in assay [3] were 5 mm and 9 mm, respectively. The “growth inhibition (GI)” value in assay [5] is “inactive”. Moreover, the MIC result in assay [6] is “inactive”.

Consider `C/C(=N\NC(=O)CC#N)c1cc2c(ccc3ccccc32)oc1=O`, for which the MIC worked out at 250 µg/mL (≈ 783 µM) in assay [1]; 125 µg/mL (≈ 391 µM) in assay [4] (MTCC 96, 24 h); 125 µg/mL (≈ 391 µM) in assay [6] (MTCC 443, 24 h). For the same compound, the zone of inhibition at 1000 µg/mL in assay [2] is 21 mm; in assay [3] it was 11 mm; in assay [5] it was 23 mm.

In the case of `C/C(=N\NC(=O)/C(C#N)=C/c1cccnc1)c1cc2c(ccc3ccccc32)oc1=O`, the MIC in assay [1] was found to be 125 µg/mL (≈ 306 µM); in assay [4] (MTCC 96, 24 h) it was 125 µg/mL (≈ 306 µM); in assay [6] (MTCC 443, 24 h) it was 125 µg/mL (≈ 306 µM). For the same compound, the results for the zone of inhibition at 1000 µg/mL in assay [2], in assay [3] and in assay [5] were 22 mm, 19 mm and 23 mm, respectively.

Turning to `C/C(=N\NC(=O)/C(C#N)=C/N(C)C)c1cc2c(ccc3ccccc32)oc1=O`, in assay [1], the minimum inhibitory concentration (MIC) was found to be 750 µg/mL (≈ 2000 µM). Besides, the “growth inhibition (GI)” value in assay [2] and in assay [5] was “inactive” in each case. Moreover, the zone of inhibition at 1000 µg/mL in assay [3] was 7 mm. Moreover, the MIC result in assay [4] and in assay [6] was “inactive” each time.

`C/C(=N\NC(=O)/C(C#N)=N/Nc1ccc(C)cc1)c1cc2c(ccc3ccccc32)oc1=O`: the MIC in assay [1] turned out to be 125 µg/mL (≈ 286 µM); in assay [4] (MTCC 96, 24 h) it was 125 µg/mL (≈ 286 µM); in assay [6] (MTCC 443, 24 h), 125 µg/mL (≈ 286 µM). Also, the zone of inhibition at 1000 µg/mL was 24 mm in assay [2], 21 mm in assay [3] and 24 mm in assay [5].

Take `C/C(=N\NC(=O)c1sc(N)c(C#N)c1N)c1cc2c(ccc3ccccc32)oc1=O`: the MIC in assay [1] was 125 µg/mL (≈ 299 µM). Moreover, the “growth inhibition (GI)” value in assay [2] and in assay [5] was “inactive” each time. The zone of inhibition at 1000 µg/mL in assay [3] worked out at 20 mm. Further, the MIC entry in assay [4] and in assay [6] was “inactive” in each case.

With `C/C(=N\NC(=O)c1cc2c(ccc3ccccc32)oc1=O)c1cc2c(ccc3ccccc32)oc1=O`, the minimum inhibitory concentration (MIC) in assay [1] was found to be 188 µg/mL (≈ 395 µM); in assay [4] (MTCC 96, 24 h) it was 62.5 µg/mL (≈ 132 µM); in assay [6] (MTCC 443, 24 h), 93.7 µg/mL (≈ 197 µM). Further, the zone of inhibition at 1000 µg/mL was 27 mm in assay [2], 20 mm in assay [3] and 28 mm in assay [5].

Turning to `C/C(=N\n1c(O)c(C#N)c(-c2cccc(O)c2)c(C#N)c1=O)c1cc2c(ccc3ccccc32)oc1=O`, the MIC in assay [1] was found to be 188 µg/mL (≈ 384 µM); in assay [4] (MTCC 96, 24 h) it was 250 µg/mL (≈ 512 µM); in assay [6] (MTCC 443, 24 h) it was 125 µg/mL (≈ 256 µM). For the same compound, the zone of inhibition at 1000 µg/mL was 12 mm in assay [2], 19 mm in assay [3] and 24 mm in assay [5].

For the compound `C/C(=N\NC(=O)/C(C#N)=C/c1ccc(Cl)cc1)c1cc2c(ccc3ccccc32)oc1=O`, the MIC is 125 µg/mL (≈ 283 µM) in assay [1]; 188 µg/mL (≈ 424 µM) in assay [4] (MTCC 96, 24 h); 250 µg/mL (≈ 566 µM) in assay [6] (MTCC 443, 24 h). Further, the zone of inhibition at 1000 µg/mL is 23 mm in assay [2], 17 mm in assay [3] and 17 mm in assay [5].

Regarding `Clc1ccccc1C(c1ccccc1)(c1ccccc1)n1ccnc1` [CLOTRIMAZOLE], the MIC in assay [1] stood at 5.8 µg/mL (≈ 16.8 µM). In addition, the zone of inhibition at 1000 µg/mL in assay [3] worked out at 30 mm.

For orientation: MIC means the lowest concentration found to suppress growth.
